Laboratory results: ChEMBL document CHEMBL1131076, “Synthesis of 9-deoxo-4''-deoxy-6,9-epoxyerythromycin derivatives: novel and acid-stable motilides” (1998)

Experiments:
Type in all cases: functional
[1] = species: Oryctolagus cuniculus; assay: Compound was evaluated for the prokinetic activity by measuring smooth muscle contractility from rabbit duodenum isolated tissue.
Method in brief: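 Isolated rabbit duodenum in vitro; records induction of well-coordinated smooth muscle contractions; potency given as pED50.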

[2] = system: Escherichia coli; assay: In vitro antibacterial activity against the Escherichia coli (No. of strains used :5)
[3] = system: Streptococcus sp.; assay: In vitro antibacterial activity against the Streptococcus sp. (No. of strains used :4)
[4] = system: Staphylococcus aureus; assay: In vitro antibacterial activity against the Staphylococcus aureus (No. of strains used :5)

CC[C@H]1OC(=O)[C@H](C)[C@@H](OC2C[C@@](C)(OC)C[C@H](C)O2)[C@H](C)[C@@H](OC2O[C@H](C)C[C@H](N(C)CCF)[C@H]2O)[C@@]2(C)C[C@H](C)[C@H](O2)[C@H](C)[C@@H](O)[C@]1(C)O (some centres not stated)
pED50 [1]: 6.67

CC[C@H]1OC(=O)[C@H](C)[C@@H](OC2C[C@@](C)(OC)C[C@H](C)O2)[C@H](C)[C@@H](OC2O[C@H](C)C[C@H](N(C)CC)[C@H]2O)[C@@]2(C)CC(C)=C(O2)[C@H](C)[C@@H](O)[C@H]1C (some centres not stated)
pED50 [1]: 7.22

CCCCN(C)[C@H]1C[C@@H](C)OC(O[C@@H]2[C@@H](C)[C@H](OC3C[C@@](C)(OC)C[C@H](C)O3)[C@@H](C)C(=O)O[C@H](CC)[C@@](C)(O)[C@H](O)[C@@H](C)[C@H]3O[C@]2(C)C[C@@H]3C)[C@@H]1O (some centres not stated)
pED50 [1]: 4.71

CC[C@H]1OC(=O)[C@H](C)[C@@H](OC2C[C@@](C)(OC)C[C@H](C)O2)[C@H](C)[C@@H](OC2O[C@H](C)C[C@H](N(C)CCO)[C@H]2O)[C@@]2(C)C[C@H](C)[C@H](O2)[C@H](C)[C@@H](O)[C@]1(C)O (some centres not stated)
pED50 [1]: 8.11
MIC [2]: > 100 mg/L
MIC [3]: > 100 mg/L
MIC [4]: > 100 mg/L

CC[C@H]1OC(=O)[C@H](C)[C@@H](OC2C[C@@](C)(OC)C[C@H](C)O2)[C@H](C)[C@@H](OC2O[C@H](C)C[C@H](N(C)C)[C@H]2O)[C@@]2(C)C[C@@H](C)[C@@H](O2)[C@H](C)[C@@H](O)[C@]1(C)O (some centres not stated)
pED50 [1]: 5.45

CC[C@H]1OC(=O)[C@H](C)[C@@H](OC2C[C@@](C)(OC)C[C@H](C)O2)[C@H](C)[C@@H](OC2O[C@H](C)C[C@H](N(C)CC)[C@H]2O)[C@@]2(C)C[C@H](C)[C@H](O2)[C@H](C)[C@@H](O)[C@]1(C)O (some centres not stated)
pED50 [1]: 8.54
MIC [2]: > 100 mg/L
MIC [3]: > 100 mg/L
MIC [4]: > 100 mg/L

CC[C@H]1OC(=O)[C@H](C)[C@@H](OC2C[C@@](C)(OC)C[C@H](C)O2)[C@H](C)[C@@H](OC2O[C@H](C)C[C@H](N(C)CCN)[C@H]2O)[C@@]2(C)C[C@H](C)[C@H](O2)[C@H](C)[C@@H](O)[C@]1(C)O (some centres not stated)
pED50 [1]: 6.43

CC[C@H]1OC(=O)[C@H](C)[C@@H](OC2C[C@@](C)(OC)C[C@H](C)O2)[C@H](C)[C@@H](OC2O[C@H](C)C[C@H](N(C)Cc3ccccc3)[C@H]2O)[C@@]2(C)C[C@H](C)[C@H](O2)[C@H](C)[C@@H](O)[C@]1(C)O (some centres not stated)
pED50 [1]: 4

CC[C@H]1OC(=O)[C@H](C)[C@@H](OC2C[C@@](C)(OC)C[C@H](C)O2)[C@H](C)[C@@H](OC2O[C@H](C)C[C@H](N(C)C)[C@H]2O)[C@@]2(C)C[C@@H](C)[C@H](O2)[C@H](C)[C@@H](O)[C@]1(C)O (some centres not stated)
pED50 [1]: 7.8

CC[C@H]1OC(=O)[C@H](C)[C@@H](OC2C[C@@](C)(OC)C[C@H](C)O2)[C@H](C)[C@@H](OC2O[C@H](C)C[C@H](NC)[C@H]2O)[C@@]2(C)C[C@H](C)[C@H](O2)[C@H](C)[C@@H](O)[C@]1(C)O (some centres not stated)
pED50 [1]: 7.64

CC[C@H]1OC(=O)[C@H](C)[C@@H](OC2C[C@@](C)(OC)C[C@H](C)O2)[C@H](C)[C@@H](OC2O[C@H](C)C[C@H](N(C)C(C)C)[C@H]2O)[C@@]2(C)C[C@H](C)[C@H](O2)[C@H](C)[C@@H](O)[C@]1(C)O (some centres not stated)
pED50 [1]: 7.75

CC[C@H]1OC(=O)[C@H](C)[C@@H](OC2C[C@@](C)(OC)C[C@H](C)O2)[C@H](C)[C@@H](OC2O[C@H](C)C[C@H](N(C)CC#N)[C@H]2O)[C@@]2(C)C[C@H](C)[C@H](O2)[C@H](C)[C@@H](O)[C@]1(C)O (some centres not stated)
pED50 [1]: 5.71

CC[C@H]1OC(=O)[C@H](C)[C@@H](OC2C[C@@](C)(OC)C[C@H](C)O2)[C@H](C)[C@@H](OC2O[C@H](C)C[C@H](N(C)C)[C@H]2O)[C@@]2(C)C[C@H](C)[C@H](O2)[C@H](C)[C@@H](O)[C@]1(C)O (some centres not stated)
pED50 [1]: 7.93
MIC [2]: > 100 mg/L
MIC [3]: > 100 mg/L
MIC [4]: > 100 mg/L
